Source: ChEMBL document CHEMBL4513216, “Probing the Open Global Health Chemical Diversity Library for Multistage-Active Starting Points for Next-Generation Antimalarials” (ACS Infect Dis, 2020)

Test: Toxicity liver stage against HepG2, at 10uM
Type: cell-based
Parameters: test concentration 10 uM, cell line HepG2-A16-CD81EGFP
Conditions: human, HepG2-A16-CD81EGFP cells; read-out: INHIBITION
How it was run: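 Uninfected HepG2-A16-CD81EGFP cells, 3 × 10^3 per well, 1536-well, plated on prespotted compound at 10 μM final, parasite-free screening media added to match infected plates; puromycin 10 μM positive, DMSO 0.5% negative; run in parallel with 48 h PbLuc assay at 37 °C, 5% CO2; viability by CellTiter-Glo luminescence, normalized to controls.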

Row | Compound | cytotoxicity at 10 µM [%]
1 | O=C1CO[C@H]2CN(S(=O)(=O)c3ccccc3)C[C@H]2N1CC1CCCCC1 | 3.36
2 | N#Cc1ccc(C(=O)N2CCOC[C@H](Oc3cnccn3)C2)cc1 | 5.88
3 | Nc1ncncc1-c1noc([C@@H]2CCCN2CC2CC2)n1 | -1.18
4 | CCc1nnc(SCc2cc(=O)n3c4c(sc3n2)CCCC4)[nH]1 | -3.91
5 | CCOC(=O)[C@@H]1[C@@H](O)C(=O)N(C)C12CCN(C(=O)c1ccco1)CC2 | -2.36
6 | COCCOC(=O)N1CC2=CC(C)(C)COc3ccc(OC)c(c32)C1 | 1.22
7 | CCCNC(=O)Cn1cc(OC)c(=O)cc1CSc1nc(C)cc(C)n1 | 4.46
8 | O=C(CN1CCC(c2nnc(C(F)(F)F)o2)CC1)NCc1ccccc1 | 2.51
9 | O=C1CCC2(CCCN(C(=O)c3cnccn3)CC2)N1 (stereo unspecified) | -2.66
10 | O=C1CO[C@@H]2CN(C(=O)CCc3ccccc3)C[C@H]2N1 | 6.06
11 | COCCC(=O)N1CCCC2(CCN(c3ccccc3)C2=O)C1 (stereo unspecified) | -1.66
12 | CN1C(=O)C2(CCN(S(=O)(=O)C3CC3)CC2)c2ccccc21 | -5.27
13 | CCOCC1CN(C(=O)N(C)C)Cc2nnn(CC3CC3)c21 (stereo unspecified) | -6.26
14 | COc1cccc(CC(=O)N2CC[C@H]3[C@@H]2CCC(=O)N3C)c1 | -4.57
15 | O=C(Nc1ccccc1)N1C[C@@H]2OCCN(C(=O)c3ccco3)[C@@H]2C1 | -150
16 | Cc1cnc(C(=O)N2CCc3ncnc(-c4cnn(C)c4)c3CC2)cn1 | 0.588
17 | CC(C)c1ccc(S(=O)(=O)N2CCCC3(CCCN3S(C)(=O)=O)C2)cc1 (stereo unspecified) | -0.96
18 | O=C(C1CC1)N1CCC2(COCc3cnc(NCc4ccco4)nc32)C1 (stereo unspecified) | -1.08
19 | O=c1cccnn1CC1CN(c2ncc(F)cn2)Cc2nccn2C1 (stereo unspecified) | 4.65
20 | COc1ccc(CN2C[C@@H]3CCCO[C@@H]3[C@H](NC(=O)CC3CC3)C2)cc1 | 25.3
21 | O=C(c1ccsc1)N1C[C@H]2CN(Cc3cccc(F)c3)C(=O)[C@H]2C1 | 0.98
22 | COCC1COCCC12CCN(C(=O)Cc1cccc(OC)c1)CC2 (stereo unspecified) | -2.56
23 | O=c1cc(Cn2ccnc2)nc2n1CCCN(Cc1ccc(F)cc1)C2 | 7.17

Row | Compound | cytotoxicity at 10 µM [%]
24 | CSc1nc2ncc3c(=O)n(C)ccc3n2n1 | -11.6
25 | Cc1nnc([C@H]2CC[C@@H]3[C@@H](CCN3Cc3c(C)noc3C)O2)o1 | -2.26
26 | Cc1nn(C(C)C)c2cn(CC(=O)NC3CCSCC3)nc12 | -2.72
27 | CCn1ncc2c(C(F)(F)F)cc(-c3ccn(C)n3)nc21 | 4.75
28 | CCc1ccccc1Nc1noc2c1CN(C(=O)c1ccn(C)n1)CC2 | 0.295
29 | CN(C)S(=O)(=O)c1ccc(CNC(=O)C2CC(=O)N(C(C)(C)C)C2)cc1 (stereo unspecified) | 2.13
30 | COCC(=O)N(C)Cc1nc(N(C)C)ncc1-c1ccncc1 | 2.42
31 | O=C(CCOc1ccccc1F)NC1CCCN(c2ccccn2)C1 (stereo unspecified) | -5.67
32 | Cc1cc(C(=O)NCc2ccc(F)cc2)nc(C2CCCN2C)n1 (stereo unspecified) | -28.7
33 | CCCc1ncc(CNC2(c3ccc(Cl)cc3)CCC2)cn1 | -9.48
34 | Cc1n[nH]c(C)c1-c1nccnc1CC1CCN(S(C)(=O)=O)C1 (stereo unspecified) | -10.4
35 | CC(=O)N(C)Cc1cccc(NC(=O)c2cnn(C)c2C)c1 | 3.5
36 | CS(=O)(=O)NCCN1CCSCC1c1ccc(Cl)cc1 (stereo unspecified) | -3.7
37 | CC(C)(NS(C)(=O)=O)C(=O)NCc1cccc(Br)c1 | -2.42
38 | CCC(C)(C)C(=O)Nc1ccc2ccn(CC(=O)NC)c2c1 | 4.19
39 | Cc1nc(C)n(CC2CCCN2c2ncnc3sccc23)n1 (stereo unspecified) | -1.09
40 | CCN(Cc1ccco1)C(=O)NCC(C)N1CCc2sccc2C1 (stereo unspecified) | 9.08
41 | CC(C)N1CCCC(CNC(=O)CN(C)S(=O)(=O)c2ccccc2)C1 (stereo unspecified) | -3.88
42 | Cn1ccnc1CCNS(=O)(=O)c1cccc(Br)c1 | 4.95
43 | CC(C)CC(NC(=O)c1cnn(C)c1)C(=O)Nc1cc[nH]n1 (stereo unspecified) | -3.38
44 | OC(CNCCn1cccn1)COc1ccc(Br)cc1 (stereo unspecified) | -8.03
45 | CCN(CC)CCn1cc(NC2CCSCC2)cn1 | 2.5
46 | COc1ccc(CNC(=O)NC2CCN(c3ccccc3)C2=O)cc1 (stereo unspecified) | -2.98

Row | Compound | cytotoxicity at 10 µM [%]
47 | CCn1nc2c(cc1=O)CN(Cc1nc(C)c3ccccc3n1)CC2 | -9.35
48 | N#Cc1cccc(OCCN2CCCC2C(=O)NC2CC2)c1 (stereo unspecified) | -3.78
49 | CCc1nc(CN(C)C(=O)NCc2cccc(NC(C)=O)c2)cs1 | -3.71
50 | Cn1cnc2c1CCN(CC(=O)N(Cc1ccccc1F)C1CC1)C2 | 4.91
51 | CCCc1nc(CNc2cccc(C(=O)N3CCCC(O)C3)c2)no1 (stereo unspecified) | -5.35
52 | O=C(NCCn1ccnc1)c1csc(Br)c1 | 13
53 | CCC(=O)NCC(=O)NCC1(c2c(F)cccc2F)CCCC1 | -0.147
54 | Cc1cc(CNC(=O)Cc2cccs2)ccc1S(C)(=O)=O | -2.74
55 | Cc1cccc(OCCNC(=O)C(C)S(=O)(=O)C2CCCC2)c1 (stereo unspecified) | 6.72
56 | Cc1cc(OC(F)F)c(C(=O)N2CCN(C3CC3)CC2)s1 | 9.05
57 | CN(CCNS(C)(=O)=O)CC(c1cccs1)N1CCOCC1 (stereo unspecified) | -3.43
58 | CC(C)c1ccc(C(=O)O)cc1S(=O)(=O)Nc1ccc(=O)n(C)c1 | -13.1
59 | Cn1ccc(C(=O)NCCOc2ccc3c(c2)OCO3)cc1=O | 5.97
60 | COc1cc(F)c(S(=O)(=O)Nc2cnc(O)cc2C)cc1OC | 5.66
61 | COCCNC(=O)Cn1cc(NC(=O)c2cccc(Cl)c2Cl)cn1 | -7.04
62 | CCc1cnc(NC(=O)NC2CCN(C)CC2)s1 | -5.66
63 | Cn1ncnc1NS(=O)(=O)c1ccc(F)cc1 | 7.66
64 | CC(C)N1Cc2cccc(NCC(=O)N(C)C)c2C1 | 6.05
65 | CC(C)CCC(C)NC(=O)Nc1ccccn1 (stereo unspecified) | 5.28
66 | Cc1cccc(CNC(CN2CCN(C)CC2)c2ccccc2)c1 (stereo unspecified) | -3.61
67 | Cc1cc(NC(=O)CCc2ccsc2)n(C)n1 | 17.8
68 | CN(C)C(=O)COCC1CN(Cc2ccoc2)Cc2nnn(C)c21 (stereo unspecified) | 1.81
69 | Fc1ccc(-c2cc(NCCC3CCOC3)n3nccc3n2)cc1 (stereo unspecified) | 2.8

Row | Compound | cytotoxicity at 10 µM [%]
70 | CCn1c(Cn2cncn2)nnc1C1CCN(C2CCNCC2)CC1 | -0.0807
71 | O=C(N[C@@H]1CCNC[C@H]1O)c1cc(F)cc(Cl)c1 | -3.12
72 | CCc1cnc(N)nc1N1CCCC2(CCOCC2)C1 | -135
73 | Cc1nc2c(c(=O)n1C)CN(C(=O)C1CCCN(C(=O)N(C)C)C1)C2 (stereo unspecified) | -5.18
74 | CC(C)c1nccc(CN2CCCC(O)(CN(C)C)CC2)n1 (stereo unspecified) | -2.01
75 | Cn1c(-c2ccccc2Cl)nc2cc(C(=O)NCC3(C)COC3)cnc21 | 1.59
76 | COCc1ccc(C(=O)N2CCC(Oc3ccccc3OC)CC2)s1 | 5.79
77 | CN(Cc1noc2c1CCCC2)C(=O)Nc1cncc(F)c1 | 2.26
78 | C=C(C)COc1cccc(C(=O)N(C)Cc2cc(CC)no2)c1 | -3.42
79 | COc1ccc2[nH]c(=O)c(CN(C)C(C)c3ccccn3)cc2c1 (stereo unspecified) | 2.76
80 | c1nc(CCNc2nc(C3CC3)nc3c2CCNCC3)c[nH]1 | -130
81 | CCn1ncnc1C(C)NC(=O)C1CCN(Cc2ccco2)CC1 (stereo unspecified) | -133
82 | CC(C)(O)CCc1ccc(C(=O)NCCC2CCOC2)cc1 (stereo unspecified) | 0.824
83 | CCc1nc(N2CCN(c3ncccn3)CC2)c2cnn(C)c2n1 | -1.04
84 | Cn1ncc2c(N3CCC3)nc(-c3ccncc3)nc21 | 11.8
85 | CN(C)c1ccc(CC(=O)N[C@@H]2CCNC[C@H]2O)cc1 | -7.82
86 | Cc1ccc([C@@H]2CN(C(=O)c3csc(C)n3)C[C@H]2NC(=O)C2CC2)cc1 | -5.99
87 | CCC(=O)N1CCC(c2nnc(Cn3cncn3)n2C2CC2)CC1 | -15.4
88 | CCCNC(=O)NC(=O)CN1C=Nc2ccccc2S1(=O)=O | -3.12
89 | O=C(CCn1cncn1)NC1CCc2nccn2C1 (stereo unspecified) | -4.39
90 | Cc1nc(CN2CCCC(N(C)CC3(O)CCCCC3)C2)no1 (stereo unspecified) | -10.3
91 | COc1cc(CNCCc2cnn(C)c2)cc2c1OCO2 | -9.3
92 | CN(C(=O)NCc1ccncc1)C1CCCN(c2ccccc2)C1=O (stereo unspecified) | -8.86

Row | Compound | cytotoxicity at 10 µM [%]
93 | Cc1ccc(NC2CCN(C(=O)Cc3c(C)nn(C)c3C)CC2)nn1 | -11.9
94 | CC(C)(C)c1cc(NC(=O)CN2CCn3c(nnc3C3CC3)C2)on1 | -4.1
95 | OC(COCc1ccc(Cl)cc1)CN1CC(n2cccn2)C1 (stereo unspecified) | -6.25
96 | CCc1nnc2n1CCN(Cc1ncc(-c3ccc(F)cc3)o1)C2 | -9.42
97 | Cc1ccc(C)c(C(C)NC(=O)N2CCC(n3cncn3)CC2)c1 (stereo unspecified) | -8.78
98 | Cc1cc(C(=O)N2CCN(Cc3ccsc3)CC2)n(C)n1 | 1.98
99 | COc1ccc(C(=O)NCCNC(=O)c2scnc2Cl)cc1 | -16.8
100 | Cc1ccc(S(=O)(=O)N2CCc3ccc(F)cc32)cc1C(=O)O | -19.4
101 | COCc1nc(C(=O)N2CCCC2c2cc(C)no2)cs1 (stereo unspecified) | -12.9
102 | Cc1cc(C(=O)NC2CCc3nc(C)cn3C2)[nH]n1 (stereo unspecified) | -5.15
103 | COCCOCc1cccc(NC(=O)N2CCCC2c2ccncc2)c1 (stereo unspecified) | 6.79
104 | COc1cc(CN)c(OC)c2c1OCO2 | -1.29
105 | CC(C)n1cnc2c(N3CCCC3)nc(C3CCNCC3)cc21 | -3.03
106 | Cn1cc(CN2CCCC3(CCCN3S(C)(=O)=O)C2)cn1 (stereo unspecified) | 2.08
107 | COc1cc(CNC(C)Cn2cccn2)cc(Cl)c1OC (stereo unspecified) | -1.14
108 | CN(C)CCN1C(=O)CCCC12CCCN(Cc1cccs1)C2 (stereo unspecified) | 0.199
109 | Cc1cccc(CN2CCC3(CCCN(C(=O)c4ccoc4)C3)C2=O)n1 (stereo unspecified) | 3.19
110 | CN(C)CCn1c2c(ccc1=O)CCN(Cc1cnn(C)c1)CC2 | -2.65
111 | CN(C)C(=O)CN1CCOCC2(CCN(c3ncc(F)cn3)CC2)C1 | 0.419
